Usually inhibition stands for the drop in the measured response relative to a control, in per cent.

This is one part of the list. Active and inactive are the calls of the source.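 The calls were made as follows, unless noted: active = at 20 µM dose, 40% or more inhibition averaged across four replicates; inactive = the rest.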

A short description of experiment [1]: inhibition of PEG-3 promoter luciferase signal – cell-based, HeLa, luciferase reporter, single concentration, confirmation (AID 602417). Particulars: HeLa PEG-Prom luciferase reporter, luminescence, overnight; at 20 µM; stronger effect = higher value.
Experiment [2] concerns the target PEG-3 (UniProt Q6IN02). The experiment can be described thus: inhibition of PEG-3 promoter-driven reporter – cell-based, HeLa, luciferase, CREF/GAPDH counter-screen panel, dose response (AID 624167). The note with it: CREF/GAPDH counter-screens; HeLa PEG-Prom luciferase reporter, overnight, run 1, dose range 1, at 100 µM (top of the series) unless noted. (A counterscreen serves to expose hits that act by an unwanted route or on another target.)

In experiment [3] the target is PEG-3 (UniProt Q6IN02). Described as above. Particulars: CREF/GAPDH counter-screens; HeLa PEG-Prom luciferase reporter, overnight, run 2, dose range 1, at 100 µM (top of the series) unless noted.
Sequence of PEG-3 (Q6IN02 whole entry, looked up): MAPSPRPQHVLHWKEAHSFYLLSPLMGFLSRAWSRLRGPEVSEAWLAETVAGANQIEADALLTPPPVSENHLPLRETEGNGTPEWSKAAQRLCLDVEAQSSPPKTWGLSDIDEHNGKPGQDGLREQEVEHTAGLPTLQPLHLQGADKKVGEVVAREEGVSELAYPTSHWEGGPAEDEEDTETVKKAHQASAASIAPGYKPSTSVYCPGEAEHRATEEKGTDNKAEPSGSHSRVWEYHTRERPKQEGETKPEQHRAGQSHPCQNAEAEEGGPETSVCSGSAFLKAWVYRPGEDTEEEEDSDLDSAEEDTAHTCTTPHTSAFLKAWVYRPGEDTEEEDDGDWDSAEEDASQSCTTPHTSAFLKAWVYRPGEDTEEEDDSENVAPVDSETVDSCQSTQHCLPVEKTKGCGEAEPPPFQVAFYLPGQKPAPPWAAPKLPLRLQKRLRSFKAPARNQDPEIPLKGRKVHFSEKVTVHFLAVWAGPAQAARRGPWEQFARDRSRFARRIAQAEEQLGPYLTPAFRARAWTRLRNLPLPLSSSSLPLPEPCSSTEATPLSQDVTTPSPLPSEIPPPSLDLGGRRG
Experiment [4] in a line: NF-kB reporter suppression in CF airway cells – cell-based, GFP fluorescence, single concentration, confirmation (AID 602472; in the data active = inhibition above about 40%;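 also: stimulus PAF is a Pseudomonas aeruginosa filtrate and not platelet activating factor; plate controls were DMSO wells with stimulus for no effect and unstimulated DMSO wells for full effect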). The note with it: KKLEB CF airway cells, PAF-induced NF-kB-GFP fluorescence, overnight; at 5 µM; stronger effect = higher value. The procedure, abridged: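 Material: KKLEB immortalized cystic fibrosis airway epithelial cells with NFkB-GFP reporter; buffer or medium: 2% FBS cell medium, serum-free stimulus medium; also added: PAF stimulation; dosing: 5 µM single dose; times: 2 h compound pretreatment at 37 °C, overnight PAF exposure; detection: GFP fluorescence of NFkB reporter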

The nature of experiment [5]: NFkB reporter suppression in cystic fibrosis bronchial cells – cell-based, uHTS hits, panel, cytotoxicity readout, dose response (AID 624344). The note with it: CF bronchial epithelial cells, PAF-induced NFkB reporter inhibition, with PAF, run 1; at 79 µM (top of the series) unless noted.
Experiment in experiment [6]: as above
Particulars: CF bronchial epithelial cells, PAF-induced NFkB reporter inhibition, with PAF, run 2; at 79 µM (top of the series) unless noted.

Regarding `CNC(=O)c1ccsc1NC(=O)c1ccc(S(=O)(=O)N2CCc3ccccc32)cc1`, the inhibition was 52.4% (active) in experiment [1], 65% with PEG-3 [2] and 63.5% with PEG-3 [3].
With `COc1ccc(NC(=O)c2cc(-c3cc(OC)c(OC)c(OC)c3)nc3ccccc23)c(OC)c1`, in experiment [4], the inhibition was 24.8% (inactive).
Take `O=C(Nc1cccc(-c2cccc(Cl)c2)c1)C1CCN(C2CCC2)CC1`: the values for the inhibition (in experiment [1]; with PEG-3 [2]; with PEG-3 [3]) were 92.8% (active), 98% and 98.9%, respectively.
Consider `COc1ccc(NC(=S)SC)cc1OC`, for which, in experiment [4], the inhibition is 39.3% (inactive).
As for `CCCc1nc2c(c(=O)c3ccccc3n2C)c(=O)n1C1CCCCCC1`, in experiment [4], the inhibition was 46.9% (active).
For the molecule `CC(C)CN(C(=O)COC(=O)c1ccc2ccccc2c1)c1c(N)n(Cc2ccccc2)c(=O)[nH]c1=O`, the inhibition in experiment [1] was 34.1% (inactive).
For `CC1(C)O[C@@H]2CC3C4C[C@H](F)C5=CC(=O)C=CC5(C)C4C(O)CC3(C)[C@]2(C(=O)CO)O1` (some centres undefined), the inhibition in experiment [4] is 27.4% (inactive).
The same measure, in the same setting: as for `O=C(Nc1ccc2oc(-c3ccc4ccccc4c3)nc2c1)c1cccs1`, the figure is 38.7% (inactive).
Regarding `Cc1ccc(-c2nc3ccccc3[nH]2)cc1NC(=O)c1sc2ccccc2c1Cl`, in experiment [1], the inhibition is -5.64% (inactive).
Turning to `COc1ccc(-c2cc(C(=O)N(C)Cc3ccc(OC)c(OC)c3OC)c3ccccc3n2)cc1OC`, the inhibition is 60.4% (active) in experiment [1], 68.7% with PEG-3 [2] and 72.5% in the experiment with PEG-3 [3].
For `CCCc1cc(=O)n2[nH]c(C)c(-c3ccc(Cl)cc3)c2n1`, in that order: 51.5% (active), 94% and 88.7%.
Take `COc1ccc2[nH]c(=O)c(CN(Cc3cccnc3)S(=O)(=O)c3ccccc3F)cc2c1`: the inhibition in experiment [1] is 56.7% (active); in experiment [4], 86.3% (active); in experiment [5], 109%; in experiment [6], 103%.
Take `O=C(NCCN1CCOCC1)c1ccc(/C=C2\Sc3ccccc3N(Cc3ccc(F)cc3)C2=O)cc1`: the inhibition in experiment [1] was 42.8% (active).

The record behind these values is PubChem BioAssay.
